Most compounds without a hit are left out; they make up all but 8.8% or so of the library.
S1P3 agonist: human S1P3 receptor agonists, primary screen, cell-based, primary and confirmation, NFAT-BLA reporter. hit rate 0.1% among 60,000. S1P3 NFAT-BLA reporter cells, agonism, FRET ratio; relative to 1 µM S1P, basal subtracted. Sphingosine 1-phosphate receptor 3 (Homo sapiens), Q99500. activation, % at 4.5 µM;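 active = activation above the screen-wide mean plus 3 SD, cut at about 4.5% in these data, passing the limit was not always enough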
Target sequence (Q99500 whole entry, looked up): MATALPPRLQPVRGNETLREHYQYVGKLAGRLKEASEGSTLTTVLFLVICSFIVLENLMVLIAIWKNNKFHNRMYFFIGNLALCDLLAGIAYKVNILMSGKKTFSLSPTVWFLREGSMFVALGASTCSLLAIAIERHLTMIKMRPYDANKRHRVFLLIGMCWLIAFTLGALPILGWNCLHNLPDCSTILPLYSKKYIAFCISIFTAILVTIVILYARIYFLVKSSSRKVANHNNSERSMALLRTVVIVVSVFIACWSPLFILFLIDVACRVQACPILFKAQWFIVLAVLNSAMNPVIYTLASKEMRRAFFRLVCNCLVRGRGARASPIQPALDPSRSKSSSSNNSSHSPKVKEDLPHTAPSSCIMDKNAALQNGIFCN
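material = human S1P3 NFAT-BLA reporter CHO cells | schedule = 4 h compound at 37 °C, 2 h substrate at RT | measured by = fluorescent BLA substrate, ex 405 nm, em 460/535 nm ratio | controls = 1 µM S1P reference | replication = primary once, confirmation triplicate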
RORA act: activators of orphan receptor RORA, primary screen, cell-based, luminescence; hit rate 1.5% among 65,000; activation, % at 10 µM; CHO-K1 Gal4-RORA LBD luciferase reporter; percent increase over mock-subtracted basal signal; Nuclear receptor ROR-alpha (Homo sapiens), P35398;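 active = activation above the mean of all tested compounds plus 3 SD, cut at about 49% in these data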
SF1 activator: activators of human SF-1, primary screen, cell-based, CHO-K1, Gal4-SF-1 LBD, luciferase luminescence; Steroidogenic factor 1 (Homo sapiens), Q13285; CHO-K1 Gal4-SF-1 LBD luciferase reporter; % increase over DMSO SF-1-specific signal; activation, % at 10 µM; hit rate 1.9% among 65,000;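 active = activation above the mean activation of all tested compounds plus 3 SD, cut at about 50% in these data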
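Assay system: CHO-K1 cells co-transfected with Gal4 DBD–human SF-1 LBD, 5xGal4 luciferase reporter; doses: 10 µM only; incubation: 20 h compound exposure at 37 °C after 1 h cell settling; signal: luciferase light emission; evaluation: percent activation versus DMSO; repeats: one test per compound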
M1 ag: M1 muscarinic receptor agonists, primary screen, CHO-M1 cells, Fluo-4 calcium, agonist mode; hit rate 3% among 64,000; B-score at 10 µM; Fluo-4 calcium fluorescence; stronger effect = higher value;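 active = fluorescence rise, raw or as B-score row- and column-corrected plate score, outside the 99.7% band of its plate's samples, either direction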
S1P1 ag pot: S1P1 agonists and agonism potentiators, primary screen, cell-based, primary and confirmation screens, CRE-bla reporter | hit rate 0.57% among 56,000 | AID 449, 2006 | Sphingosine 1-phosphate receptor 1 (Homo sapiens), P21453 | activation, % at 9.5 µM | S1P1 CRE-bla cells, forskolin, beta-lactamase FRET, potentiator mode; S1P1 agonist co-added at EC20, 2 nM; 100% = saturating reference agonist, 0% = basal;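 active = activation above a cutoff set at the mean activation of all tested compounds plus 3 SD, cut at about 54% in these data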;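 note: forskolin at 4 µM as EC80 and the EC20 agonist is SEW2871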
M1 antag: antagonists of rat M1 muscarinic receptor; CHO-M1 cells, Fluo-4 calcium, ACh EC80 antagonist mode; stronger effect = lower value; B-score at 10 µM; hit rate 3.4% among 64,000; AID 628, 2007;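 active = calcium fluorescence response, raw or row-and-column corrected B-score, differing from the plate sample mean either way at a set confidence level, mostly lower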
M1 antag confirm: rat M1 muscarinic receptor antagonists, confirmation, CHO cells, Fluo-4 calcium, duplicate | calcium response (max-min fluorescence) at 10 µM | shares compounds with M1 antag | hit rate 43% among 1,700 | ACh EC80 antagonism; stronger effect = lower value;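 active = calcium response below the same-plate mean of wells given acetylcholine alone at its 80%-effect dose, minus 3 SD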
mGluR4 antag: human mGluR4 response to M1 antagonist hits, M1 allosteric modulator project, cell-based, antagonist mode, secondary assay 1; AID 678, 2007; shares compounds with M1 antag; CHO-mGluR4 calcium flux, Fluo-4 fluorescence, glutamate EC80; stronger effect = lower value; hit rate 0.9% among 1,700; fluorescence response (max-min) at 10 µM;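 active = fluorescence response below the plate's average for near-maximal glutamate wells, less 3 SD of those wells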;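 note: raw unnormalized fluorescence span taken in the window right after glutamate addition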
Each line names hits and unclear results; the compound was inactive in the other large screens (follow-up assays come after a bar, where shown).

CCOC(=O)N1CCN(C(=O)C2CCN(Cc3nc(-c4ccccc4C)oc3C)CC2)CC1	M1 antag -3.04 | M1 antag confirm inactive | mGluR4 antag inactive
CNS(=O)(=O)c1cccc(C(=O)OCC(=O)c2cc(C)n(-c3ccc4c(c3)OCO4)c2C)c1	M1 antag -2.3 (no result: S1P3 agonist, S1P1 ag pot) | M1 antag confirm inactive | mGluR4 antag 164
CC1(C)CC(=O)c2sc(N3CCCCC3)nc2C1	none (no result: M1 ag, M1 antag)
Cc1ccc(/C=C/C2=Cc3c(sc(NC(=O)CSc4n[nH]c(N)n4)c3C#N)C(C)(C)C2)o1	none
CC1CCCN(CCC(=O)c2ccc(Br)cc2)C1 (stereo not given)	M1 antag -4.54 | M1 antag confirm inactive | mGluR4 antag inactive
O=C(Cn1cc(/C=N/O)c2ccccc21)N1CCOCC1	M1 antag -2.2 | M1 antag confirm inactive | mGluR4 antag inactive
Cc1nc2ncnn2c(C)c1Cc1ccc(Cl)cc1F	none
Cc1cccc(Cn2c(N3CCCCC3C)nc3c2c(=O)[nH]c(=O)n3C)c1 (stereo not given)	M1 antag -4.2 | M1 antag confirm 90 | mGluR4 antag inactive
CSc1nc(-c2ccco2)nn1S(C)(=O)=O	none
COc1ccccc1N1CCN(C(=O)c2c(-c3ccccc3Cl)noc2C)CC1	none
Cc1oc(-c2ccc(Cl)cc2)nc1CN1CCCC(C(=O)NCCCN2CCCC2=O)C1 (stereo not given)	M1 antag -3.97 | M1 antag confirm inactive | mGluR4 antag inactive
COCCn1c(Sc2nc(C)cs2)nc2c1c(=O)[nH]c(=O)n2C	M1 antag -4.1 | M1 antag confirm inactive | mGluR4 antag inactive
CC(=O)Oc1cc2c(C(C)=O)coc2c2ccccc12	none
CCC(C)C(=O)N1CCc2cc(-c3csc(N)n3)ccc21 (stereo not given)	none
CCOC(=O)CSc1nnc(CNC(=O)c2ccc(S(=O)(=O)N3CCCC3)cc2)n1C	M1 antag -1.2 | M1 antag confirm inactive | mGluR4 antag inactive
Cc1cccn2c(=O)c3cc(C(N)=S)c(=N)n(CCCOC(C)C)c3nc12	M1 antag -3.3 | M1 antag confirm inactive | mGluR4 antag inactive
CCOc1ccccc1Oc1coc2cc(OC(=O)c3ccco3)ccc2c1=O	none
C=CCOc1nc2c(c(=O)n(Cc3ccc(Cl)cc3)c(=O)n2C)n1C	none
O=C(NC1CCN(Cc2ccccc2)CC1)C1CCCN(c2nnc(-n3cccc3)s2)C1 (stereo not given)	M1 antag -3.3 | M1 antag confirm 260 | mGluR4 antag inactive
COc1ccc(C(=O)Nc2ccc3oc(-c4cccc(F)c4)nc3c2)cc1OC	none
Cc1ccc2[nH]c(=O)c(CN(Cc3nnnn3Cc3ccccc3)C3CCCC3)cc2c1	none
COC(=O)CSC1=C(C#N)C(c2sccc2C)CC(=O)N1 (stereo not given)	none (no result: S1P1 ag pot)
CN1CCN(CC#CCn2c3ccccc3c3ccccc32)CC1	M1 antag -13 | M1 antag confirm 229 | mGluR4 antag inactive
O=C(CSc1nnc(Cc2ccccc2)n1-c1ccc(Cl)cc1)N1CCOCC1	none
Cc1onc(-c2ccccc2)c1C(=O)N1CCc2ccccc21	none (no result: S1P3 agonist, RORA act, SF1 activator, S1P1 ag pot)
CCOCCCn1c(=N)c(C(N)=S)cc2c(=O)n3cccc(C)c3nc21	M1 antag -4.1 | M1 antag confirm inactive | mGluR4 antag inactive
CN(C)S(=O)(=O)N(Cc1ccc(Br)cc1)c1ccccc1	M1 antag -2.2 (no result: S1P1 ag pot) | M1 antag confirm inactive | mGluR4 antag inactive
O=C(Nc1ccon1)c1cccc(S(=O)(=O)N2CCCC2)c1	none
O=C(c1cccs1)N1CCN(C2CCN(Cc3ccccc3)CC2)CC1	M1 antag -4.8 | M1 antag confirm 443 | mGluR4 antag inactive
COc1ccc2cc3cc(C(=O)NCCCN4CCOCC4)oc3nc2c1	none
COc1ccc(-c2nc(CSCC(=O)N3CCN(C(=O)c4ccco4)CC3)c(C)o2)cc1OC	none
O=C(CN1CCN(Cc2ccc3c(c2)OCO3)CC1)N1CCc2[nH]c3ccc(F)cc3c2C1	M1 antag -3.82 | M1 antag confirm inactive | mGluR4 antag inactive
CC1CCN(CCCNC(=O)c2n[nH]c(=O)c3ccccc23)CC1	none
Cc1c(-c2cccs2)[n+](=O)c2c(n1[O-])CCCCC2	none (no result: S1P3 agonist, S1P1 ag pot)
Cc1ccc2cc3c(nc2c1)N(Cc1ccco1)CC3	M1 antag -1.3 | M1 antag confirm 319 | mGluR4 antag inactive
N=c1sccn1CC(=O)NCCc1ccc(Cl)cc1	M1 antag -4.7 | M1 antag confirm 408 | mGluR4 antag inactive
Cc1cc2nc(SC(C)C(=O)O)[nH]c2cc1C (stereo not given)	none
CCOc1ccccc1N1CCN(CC(O)COc2ccc3c(C)cc(=O)oc3c2)CC1 (stereo not given)	M1 antag -1.5 (no result: S1P3 agonist, S1P1 ag pot) | M1 antag confirm 455 | mGluR4 antag inactive
CCOC(=O)COc1cc2c3c(c(=O)oc2cc1C)CCCC3	M1 antag -17.2 (no result: S1P1 ag pot) | M1 antag confirm 119 | mGluR4 antag inactive
Cc1ccc(-c2nc(CSCC(=O)NCc3cccnc3)c(C)o2)cc1	none
CCC(C)N(C)Cc1cccc(C2(O)CCN(S(=O)(=O)c3ccc(F)cc3)CC2)c1 (stereo not given)	M1 antag -2.1 | M1 antag confirm 468 | mGluR4 antag inactive
Cn1c(SCC(=O)c2cc3ccccc3o2)nnc1-c1ccccc1	M1 antag -2 | M1 antag confirm inactive | mGluR4 antag inactive
CCN1CCN(c2ncc(C(=O)Nc3cc(Cl)ccc3OC)c3ccccc23)CC1	M1 antag -21.4 | M1 antag confirm 20.8 | mGluR4 antag inactive
Cc1ccc(CN2CCNC(=O)C2CC(=O)O)o1 (stereo not given)	none
CC(C)(C)c1ccc(C(=O)Nc2cnccn2)cc1	none
COC(=O)c1cc(NC2c3ccccc3C(=O)N2c2cccnc2)cc(C(=O)OC)c1 (stereo not given)	none
CCCCOC(=O)Nc1sc2c(c1C(=O)OC)CCC2	none

Assay outcomes as filed in PubChem.
